Experiments:
Format in all cases: functional
Rattus norvegicus [1] = assay: Inhibition of adjuvant induced swelling of rat right hind paw by 50 mg/kg p.o. administration.; details: route oral
Rattus norvegicus [2] = species on record: Rattus norvegicus; assay: Bone resorption inhibitory effect was evaluated as calcium released from bone into medium at 10 uM compound concentration, expressed as percent of control; set-up: scale not given: the % may be the effect or the level left
Procedure, shortened: (§1)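 Rat fetal long-bone (Raisz) assay. A pregnant Sprague–Dawley rat received 50 µCi 45Ca s.c. on gestation day 18. Fetal humeri (radii and ulnae) were taken the next day and cleaned of connective tissue and cartilage. Bones were preincubated 24 h at 37 °C, 5% CO2, in BGJb medium with 2 mg/mL BSA. They were then cultured 2 days with compound at 10 or 30 µM final. Read-out was 45Ca released/(released + bone-retained) ×100, mean of five bones, as % of untreated same-litter controls.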

Rattus norvegicus [3] = assay: Inhibitory effect of 12.5 mg/Kg orally administered compound against swelling of right hand paw as a measure of anti-inflammatory activity; details: po
Rattus norvegicus [4] = species on record: Rattus norvegicus; assay: Effective dose of compound to inhibit the rat's left hand paw swelling by 50%.
Procedure, shortened: (§2)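 Adjuvant arthritis in male Lewis rats, 7 weeks old, n = 7. Rats were sensitized intradermally in the right hind plantar site with 0.05 mL of 0.5% killed M. tuberculosis H37 RA in liquid paraffin. Compound in 0.5% methylcellulose was given p.o. once daily for 14 days, starting day 0. Left hind paw volume was measured on days 0 and 14. ED50 came from linear regression across three or four doses.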

Rattus norvegicus [5] = species on record: Rattus norvegicus; assay: Bone resorption inhibitory effect was evaluated as calcium released from bone into medium at 25 uM compound concentration, expressed as percent of control; set-up: scale not given: the % may be the effect or the level left
Rattus norvegicus [6] = species on record: Rattus norvegicus; assay: Effective dose to inhibit the rat's left hand paw swelling by 50%.; procedure, shortened: as §2
Rattus norvegicus [7] = species on record: Rattus norvegicus; assay: Bone resorption inhibitory effect was evaluated as calcium released from bone into medium at 30 uM compound concentration, expressed as percent of control; set-up: scale not given: the % may be the effect or the level left; procedure, shortened: as §1

## COC(=O)c1c(CSc2nccn2C)nc2cc(OC)c(OC)cc2c1-c1ccc(OC)c(OC)c1
Rattus norvegicus [1]
  inhibition in vivo at 50 mg/kg: 67%
Rattus norvegicus [2]
  Activity: 46%

## CCOC(=O)c1c(CSc2nccn2C)nc2cc(OC)c(OC)cc2c1-c1ccc(Cl)cc1
Rattus norvegicus [1]
  inhibition in vivo at 50 mg/kg: 41%

## CCOC(=O)c1c(CSc2nccn2C)nc2cc(OCC)c(OCC)cc2c1-c1ccc(OC)c(OC)c1
Rattus norvegicus [1]
  inhibition in vivo at 50 mg/kg: 59%

## CCOC(=O)c1c(CSc2ncc[nH]2)nc2cc(OC)c(OC)cc2c1-c1ccc(OC)c(OC)c1
Rattus norvegicus [1]
  inhibition in vivo at 50 mg/kg: 60%

## CCOC(=O)c1c(Cn2ccnc2C)nc2cc(OC)c(OC)cc2c1-c1ccc(OC)c(OC)c1
Rattus norvegicus [3]
  inhibition in vivo at 12.5 mg/kg: 55%

## CCOC(=O)c1c(CSc2nncn2C)nc2cc(OC)c(OC)cc2c1-c1ccc(OC)c(OC)c1
Rattus norvegicus [4]
  ED50: 11.6 mg/kg
Rattus norvegicus [1]
  inhibition in vivo at 50 mg/kg: 66%

## COc1cc2c(OC)c3c(c(-c4ccc5c(c4)OCO5)c2cc1OC)C(=O)OC3 [JUSTICIDIN A]
Rattus norvegicus [1]
  inhibition in vivo at 50 mg/kg: 10%
Rattus norvegicus [5]
  Activity: 48%

## CCOC(=O)c1c(C[S+]([O-])c2nccn2C)nc2cc(OC)c(OC)cc2c1-c1ccc(OC)c(OC)c1 (centres undefined)
Rattus norvegicus [3]
  inhibition in vivo at 12.5 mg/kg: 73%
Rattus norvegicus [6]
  ED50: 6.5 mg/kg

## CCOC(=O)c1c(CSc2nccn2C)nc2cc(OC)c(OC)cc2c1-c1ccc(C)cc1
Rattus norvegicus [1]
  inhibition in vivo at 50 mg/kg: 67%

## CCOC(=O)c1c(CSc2nccn2C)nc2cc(OC)c(OC)cc2c1-c1ccc(OC)c(OC)c1
Rattus norvegicus [7]
  Activity: 57%
Rattus norvegicus [4]
  ED50: 25 mg/kg
Rattus norvegicus [1]
  inhibition in vivo at 50 mg/kg: 60%

## CCOC(=O)c1c(Cn2ccnc2)nc2cc(OC)c(OC)cc2c1-c1ccc(OC)c(OC)c1
Rattus norvegicus [3]
  inhibition in vivo at 12.5 mg/kg: 70%
Rattus norvegicus [6]
  ED50: 7.7 mg/kg

## CCOC(=O)c1c(CSc2nccn2C)nc2cc3c(cc2c1-c1ccc(OC)c(OC)c1)OCCO3
Rattus norvegicus [1]
  inhibition in vivo at 50 mg/kg: 56%
Rattus norvegicus [2]
  Activity: 66%

## COc1ccc(-c2nc(CSc3nccn3C)nc3cc(OC)c(OC)cc23)cc1OC
Rattus norvegicus [1]
  inhibition in vivo at 50 mg/kg: < 50%

## COc1ccc(-c2nc(Cn3cncn3)nc3cc(OC)c(OC)cc23)cc1OC
Rattus norvegicus [3]
  inhibition in vivo at 12.5 mg/kg: < 50%

## CCOC(=O)c1c(CSc2nccn2C)nc2cc(OC)c(OC)cc2c1-c1ccccc1
Rattus norvegicus [1]
  inhibition in vivo at 50 mg/kg: 31%

## CCOC(=O)c1c(CSc2nccn2C)nc2ccc(OC)cc2c1-c1ccc(OC)cc1
Rattus norvegicus [1]
  inhibition in vivo at 50 mg/kg: 45%
Rattus norvegicus [2]
  Activity: 66%

## CCOC(=O)c1c(CSc2nccn2C)nc2cc(OC)c(OC)cc2c1-c1ccc(OC)cc1
Rattus norvegicus [1]
  inhibition in vivo at 50 mg/kg: 64%

## CCOC(=O)c1c(CCCn2cncn2)nc2cc(OC)c(OC)cc2c1-c1ccc(OC)c(OC)c1
Rattus norvegicus [3]
  inhibition in vivo at 12.5 mg/kg: < 50%

## CCOC(=O)c1c(CSc2nccn2CC)nc2cc(OC)c(OC)cc2c1-c1ccc(OC)c(OC)c1
Rattus norvegicus [1]
  inhibition in vivo at 50 mg/kg: 51%

## COc1ccc(-c2nc(Cn3ccnc3C)nc3cc(OC)c(OC)cc23)cc1OC
Rattus norvegicus [3]
  inhibition in vivo at 12.5 mg/kg: < 50%

## CCOC(=O)c1c(CSc2nccn2C)nc2ccccc2c1-c1ccc(OC)c(OC)c1
Rattus norvegicus [1]
  inhibition in vivo at 50 mg/kg: 33%

## CCOC(=O)c1c(Cn2cncn2)nc2cc(OC)c(OC)cc2c1-c1ccc(OC)c(OC)c1
Rattus norvegicus [3]
  inhibition in vivo at 12.5 mg/kg: 65%
Rattus norvegicus [7]
  Activity: 59%
Rattus norvegicus [6]
  ED50: 2.6 mg/kg

## CCOC(=O)c1c(CSc2nccn2C)nc2cc(OC)c(OC)cc2c1-c1ccc2c(c1)OCO2
Rattus norvegicus [1]
  inhibition in vivo at 50 mg/kg: 63%

## COc1ccc(-c2nc(CCc3nccn3C)nc3cc(OC)c(OC)cc23)cc1OC
Rattus norvegicus [1]
  inhibition in vivo at 50 mg/kg: 71%

## CCOC(=O)c1c(CCc2nccn2C)nc2cc(OC)c(OC)cc2c1-c1ccc(OC)c(OC)c1
Rattus norvegicus [6]
  ED50: 14.7 mg/kg
Rattus norvegicus [1]
  inhibition in vivo at 50 mg/kg: 75%

## CCOC(=O)c1c(Cn2ccnc2CC)nc2cc(OC)c(OC)cc2c1-c1ccc(OC)c(OC)c1
Rattus norvegicus [6]
  ED50: 9.1 mg/kg

## CCOC(=O)c1c(CS(=O)(=O)c2nccn2C)nc2cc(OC)c(OC)cc2c1-c1ccc(OC)c(OC)c1
Rattus norvegicus [1]
  inhibition in vivo at 50 mg/kg: 56%

— ChEMBL document CHEMBL1129459, “Studies on disease-modifying antirheumatic drugs: synthesis of novel quinoline and quinazoline derivatives and their anti-inflammatory effect” (1996)
